Series [1] has as its target T1, human UGT1A1 (Homo sapiens, UniProt P22309).
T1 sequence (P22309 26-533): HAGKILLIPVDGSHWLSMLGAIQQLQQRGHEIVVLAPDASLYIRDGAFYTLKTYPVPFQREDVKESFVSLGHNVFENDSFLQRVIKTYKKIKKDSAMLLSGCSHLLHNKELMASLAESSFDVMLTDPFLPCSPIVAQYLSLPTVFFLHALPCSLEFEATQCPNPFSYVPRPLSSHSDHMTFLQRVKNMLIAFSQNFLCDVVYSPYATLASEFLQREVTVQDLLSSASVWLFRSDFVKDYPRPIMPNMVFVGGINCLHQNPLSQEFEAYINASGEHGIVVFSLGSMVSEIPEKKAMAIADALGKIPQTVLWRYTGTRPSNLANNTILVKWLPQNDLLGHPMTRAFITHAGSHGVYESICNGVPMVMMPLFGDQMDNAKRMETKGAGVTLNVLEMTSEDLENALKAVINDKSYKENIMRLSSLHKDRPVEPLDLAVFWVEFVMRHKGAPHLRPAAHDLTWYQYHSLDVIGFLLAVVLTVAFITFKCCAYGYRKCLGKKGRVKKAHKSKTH
Description: Inhibition of estradiol 3-O-glucuronidation in the UGT1A1 recombinant system. It is filed as biochemical. The settings on record: for Inhibitory pattern against estradiol 3-O-glucuronidation: Recombinant UGT1A1, Dixon plot; for Inhibition of UGT1A1 activity: UGT1A1 recombinant system, 50 μM fatty acid. The method in brief:
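Recombinant UGT1A1 Supersomes (0.25 mg/ml) were used in 50 mM Tris-HCl pH 7.4, 10 mM MgCl2, 25 μg/ml alamethicin and 2 mM UDPGA, with test fatty acid at 1–50 μM, 3-min preincubation, and 30 min at 37°C. For IC50, estradiol was 10 μM, runs were duplicate, and values came from linear regression. For Ki, estradiol was 5, 10 or 20 μM with Dixon plot. Product measured by HPLC-fluorescence against authentic standard.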

In series [2] the test system is UGT1A1 activity in human small intestine microsomes. Description: Inhibition of estradiol 3-O-glucuronidation in human small intestine microsomes. The series is classed as biochemical. To be noted: Human small intestine microsomes; Dixon plot. The method in brief:
(§1)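 Microsomes from human liver or small intestine (0.25 mg/ml) were incubated with 50 mM Tris-HCl pH 7.4, 10 mM MgCl2, 25 μg/ml alamethicin, 2 mM UDPGA, estradiol at 5, 10 or 20 μM, and test fatty acid at 1–50 μM. After 3-min preincubation at 37°C, UDPGA was added to start; 30 min at 37°C; cold methanol stop. Glucuronide measured by HPLC-fluorescence (ex 280/em 310 nm); Dixon plot gave inhibition type and Ki.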

Another series relates to UGT1A1. The description is as above. The series is classed as biochemical. To be noted: human, human small intestine microsomes; for activity at 30 min, 50 μM: pH 7.4, probe estradiol (10 μM; estradiol 3-O-glucuronide formation). The method in brief:
as §1

Series [3] has as its target T2, UGT1A1 activity in human liver microsomes (Homo sapiens, UniProt P22309).
T2 sequence (P22309 26-533): T1 sequence (P22309 26-533)
In words: Inhibition of estradiol 3-O-glucuronidation in human liver microsomes. To be noted: for Inhibitory pattern against estradiol 3-O-glucuronidation: Human liver microsomes, Dixon plot. The series is classed as biochemical. The method in brief:
as §1
In general terms: Microsomes from liver hold many membrane-bound enzymes, among them those of drug oxidation.

The test system of a further series is hUGT1 mice. It is filed as in vivo. The settings on record: neonatal hUGT1 mice; oral 10 mg/kg at 12 days after birth; 48 hours after treatment; control increase 2.3 ± 3.2 mg/dL.
Series [4] has as its system bilirubin clearance by UGT1A1. In words: Estimated ratio of intrinsic clearance. The settings on record: Equation 4; DHA concentration in human breast milk around 60 μM.
Series [5] concerns the target T1, human UGT1A1. The settings on record: read-out: Km value of bilirubin glucuronidation; cited from earlier work.

Molecules are shown by their SMILES. pIC50, pKi: −log10 of the molar value.

These results are taken from PMC3793218 (Scientific Reports, 2013).

A word on the pIC50: it is −log10 of the IC50, conventionally taken in molar units. For orientation: Ki means the equilibrium dissociation constant of an inhibitor or competing ligand from its target. Lower therefore signals a stronger hold on the target. Broadly, the pKi is the negative decadic logarithm of the Ki, by convention in mol/L. Usually Km stands for the substrate concentration at which the rate is half of its maximum.

For the compound `CCCCC/C=C\C/C=C\C/C=C\C/C=C\CCCC(=O)O` [Arachidonic acid], at human UGT1A1 [1], the pIC50 is 4.64.

On to `CC/C=C\C/C=C\C/C=C\C/C=C\C/C=C\C/C=C\CCC(=O)O` [DHA, docosahexaenoic acid], for which the “Inhibitory pattern against estradiol 3-O-glucuronidation” value (shortened to “Inhibitory pattern”) (in series [2]; at human UGT1A1 [1]; in series [3]) was “non-competitive” in each case. In addition, affinity in the series with UGT1A1 (pH 7.4) was put at a Ki at 30 min of 5.2 µM. For the same compound, on human UGT1A1 [1], the negative logarithm of the IC50 (pIC50) is 4.94. For the same compound, the pKi on human UGT1A1 [1] was 5.74; in series [3] it was 5.37. The “Increase of serum bilirubin levels from 12 days to 14 days after birth” value with hUGT1 mice came to 6.6 mg/dL. For the same compound, the “R value (ratio of intrinsic clearance in presence and absence of inhibitor)” value in series [4] was 0.08.

With `CC/C=C\C/C=C\C/C=C\C/C=C\C/C=C\CCCC(=O)O` [EPA, eicosapentaenoic acid], the pIC50 on human UGT1A1 [1] is 4.70.

For the compound `CCCCC/C=C\C/C=C\CCCCCCCC(=O)O` [Linoleic acid], the activity at 30 min, 50 μM with UGT1A1 was greater than 80%. For the same compound, at human UGT1A1 [1], the pIC50 is 4.48, the pKi is 4.66 and the “Inhibitory pattern” value is “non-competitively”. Also, in series [3], the pKi was 4.62 and the “Inhibitory pattern” value was “non-competitively”.

Regarding `CCCCCCCC/C=C\CCCCCCCC(=O)O` [Oleic acid], the activity at 30 min, 50 μM in the series on UGT1A1 is greater than 80%. Further, on human UGT1A1 [1], the pIC50 is 4.50, the negative-log Ki (pKi) was 4.63 and the “Inhibitory pattern” value is listed as “non-competitively”. In series [3], the pKi is 4.53 and the “Inhibitory pattern” value is “non-competitively”.

For `CCCCCC/C=C\CCCCCCCC(=O)O` [Palmitoleic acid], the pIC50 at human UGT1A1 [1] was 4.43.

Turning to `CCCCCCCCCCCCCCCCCCCC(=O)O` [arachidic acid], on human UGT1A1 [1], the pIC50 was less than 4.30 and the “Inhibition of UGT1A1 activity” value is “not inhibited at all”.

Turning to `CCCCCCCCCCCCCCCCCCCCCC(=O)O` [behenic acid], at human UGT1A1 [1], the pIC50 is less than 4.30 and the “Inhibition of UGT1A1 activity” value was “not inhibited at all”.

Consider `C=CC1=C(C)/C(=C/c2[nH]c(Cc3[nH]c(/C=C4\NC(=O)C(C)=C4C=C)c(C)c3CCC(=O)O)c(CCC(=O)O)c2C)NC1=O` [bilirubin], for which the Km at human UGT1A1 [5] is roughly 2 µM.

For `CCCCCCCCCC(=O)O` [decanoic acid], the pIC50 at human UGT1A1 [1] was less than 4.30.

As to `CCCCCCCCCCCC(=O)O` [lauric acid], the “Inhibition of UGT1A1 activity” value at human UGT1A1 [1] was “not inhibited at all”.

For `CCCCCCCCCCCCCCCCCCCCCCCC(=O)O` [lignoceric acid], the “Inhibition of UGT1A1 activity” value at human UGT1A1 [1] is on record as “not inhibited at all”.

In the case of `CCCCCCCCCCCCCC(=O)O` [myristic acid], on human UGT1A1 [1], the pIC50 was less than 4.30 and the “Inhibition of UGT1A1 activity” value is “not inhibited at all”.

As for `CCCCCCCCCCCCCCCC(=O)O` [palmitic acid], at human UGT1A1 [1], the pIC50 is less than 4.30 and the “Inhibition of UGT1A1 activity” value is reported as “not inhibited at all”.

On to `CCCCCCCCCCCCCCCCCC(=O)O` [stearic acid], for which the pIC50 on human UGT1A1 [1] was less than 4.30.
